Residues, ends and D or L forms follow the SMILES beside them. *: point of attachment. Boc = CC(C)(C)OC(=O)*
Tests used:
[1] = Compound was tested in vitro for inhibition of [125I](Leu15)-HG-17 binding to isolated gastric mucosal cells.; format: tissue-based, Rattus norvegicus, Gastric mucosa
Method in brief: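 Fundic mucosal cells, dispersed by collagenase/EDTA (about 45% parietal cells, 95% viable), were incubated at 5 × 10^6 cells/mL in Earle's medium without bicarbonate (10 mM Hepes, 0.2% BSA, pH 7.4). Incubation was with 20 pM [125I]-(Leu15)-HG-17 for 30 min at 37 °C across a range of peptide concentrations. Nonsaturable binding was taken with 1 × 10^-6 M unlabeled (Nle11)-HG-13. Quadruplicate determinations.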

[2] = tested on: Rattus norvegicus; assay: Compound was tested in vivo for activity against gastrin induced acid secretion in rat.; format: functional
Method in brief: (§1)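 In anaesthetized rats, peptide in alkaline aqueous solution was given as an iv bolus at various doses together with 80 pmol (Leu15)-HG-17 (submaximal dose). pH was recorded for 40 min. For each dose, H+ output with peptide plus gastrin was divided by output with gastrin alone and expressed as percent inhibition.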

[3] = tested on: Rattus norvegicus; assay: Compound was tested in vivo for activity against gastrin induced acid secretion in rat; antagonist; format: functional, organism-based; details: filed as antagonist; method in brief: as §1
[4] = tested on: Rattus norvegicus; assay: Compound was tested in vivo for activity against gastrin induced acid secretion in rat; agonist; format: functional, organism-based; details: filed as agonist

Structure (SMILES) | IC50 [1] | ED50 [2] | Activity [3] | Activity [4]
CC(C)C[C@H](NC(=O)[C@H](Cc1c[nH]c2ccccc12)NC(=O)OC(C)(C)C)C(=O)N[C@H](CN[C@@H](Cc1ccccc1)C(N)=O)CC(=O)O | 5000 nM | 15 mg/kg | Antagonist | 
CC(C)C[C@@H](CN[C@@H](CC(=O)O)C(=O)N[C@@H](Cc1ccccc1)C(N)=O)NC(=O)[C@H](Cc1c[nH]c2ccccc12)NC(=O)OC(C)(C)C | 250 nM | 0.3 mg/kg | Antagonist | 
CC(C)C[C@H](NC(=O)[C@H](Cc1c[nH]c2ccccc12)NC(=O)OC(C)(C)C)C(=O)N[C@@H](CC(=O)O)C(=O)N[C@@H](Cc1ccccc1)C(N)=O (Boc-WLDF-NH2) | 500 nM |  |  | Agonist
CC(C)C[C@H](NC[C@H](Cc1c[nH]c2ccccc12)NC(=O)OC(C)(C)C)C(=O)N[C@@H](CC(=O)O)C(=O)N[C@@H](Cc1ccccc1)C(N)=O | 300 nM |  |  | Agonist
